Assay [1] has as its system iNKT. Kind of assay: Effect on immune response in human iNKT cells stimulated by antigen-presenting CD1d-transfected human HeLa cells assessed as induction of IFN-gamma release by ELISA. It counts as functional, cell-based. An outline of the steps: (§1)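 A human Vα24 iNKT cell line was stimulated for 6 h by CD1d-transfected HeLa cells loaded overnight with increasing glycolipid concentrations. Before loading, the glycolipid was solubilized in DMSO for a couple of hours at 37 °C. Supernatant TNF-α was measured by a cellular assay, and IFN-γ and IL-4 by ELISA. Triplicates were run, and one representative of three experiments is shown. EC50 values were given as mean ± SD.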
On the technique in general: An ELISA detects its analyte on a solid surface through an enzyme-linked reagent.

Assay [2] relates to Mus musculus. Kind of assay: Regulation of immune response in C57BL/6J mouse assessed as induction of NKT cell cytokine response-related IL2 secretion at 10 to 1000 ug/kg, ip after 2 hrs by ELISA. It counts as functional, organism-based.
In assay [3] the test system is iNKT. Kind of assay: Effect on immune response in human iNKT cells stimulated by antigen-presenting CD1d-transfected human HeLa cells assessed as induction of TNFalpha release by MTT assay. The assay is classed as functional, cell-based. An outline of the steps:
as §1
For orientation: Tetrazolium assays rely on reduction of a dye to a coloured formazan, in cell work by metabolically active cells.

Assay [4] relates to iNKT. Kind of assay: Effect on immune response in human iNKT cells stimulated by antigen-presenting CD1d-transfected human HeLa cells assessed as induction of IL4 release by ELISA. It counts as functional, cell-based. In short, it runs like this: as §1
For assay [5], the system named is Mus musculus. Kind of assay: Regulation of immune response in C57BL/6J mouse assessed as induction of NKT cell cytokine response-related IL4 secretion at 100 ug/kg, ip after 4 hrs by ELISA. The assay is classed as functional, organism-based. An outline of the steps: (§2)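 Mice were given glycolipid ip at 10, 50, 100 or 1000 μg/kg. Cytokine release kinetics (TNF-α, IL-4, IFN-γ) were followed over time after injection, with sampling that included 4 h and 18 h. Groups were compared statistically (P < 0.05 threshold).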

Assay [6] has as its system Mus musculus. Kind of assay: Regulation of immune response in C57BL/6J mouse assessed as induction of NKT cell cytokine response-related IFN-gamma secretion at 10 to 1000 ug/kg, ip after 14 hrs by ELISA. It counts as functional, organism-based.
Assay [7] relates to Mus musculus. Kind of assay: Regulation of immune response in C57BL/6J mouse assessed as induction of NKT cell cytokine response-related IFN-gamma secretion at 100 ug/kg, ip after 18 hrs by ELISA. It counts as functional, organism-based. An outline of the steps: as §2
For assay [8], the system named is Mus musculus. Kind of assay: Regulation of immune response in C57BL/6J mouse assessed as induction of NKT cell cytokine response-related IL2 secretion at 10 to 1000 ug/kg, ip after 14 hrs by ELISA. It counts as functional, organism-based.
Assay [9] deals with Mus musculus. Kind of assay: Regulation of immune response in C57BL/6J mouse assessed as induction of NKT cell cytokine response-related TNFalpha secretion at 100 ug/kg, ip after 4 hrs by ELISA. It counts as functional, organism-based. In short, it runs like this:
as §2

In assay [10] the test system is Mus musculus. Kind of assay: Regulation of immune response in C57BL/6J mouse assessed as induction of NKT cell cytokine response-related IFN-gamma secretion at 10 to 1000 ug/kg, ip after 2 hrs by ELISA. It counts as functional, organism-based.

Calls of active or inactive are those of the source.

Broadly, the EC50 is the midpoint of the concentration-response curve.

Take `CCCCCCCCCCCCCCCCCCCCCCCCCC(=O)N[C@@H](CO[C@H]1O[C@H](CO)[C@H](O)[C@H](O)[C@H]1O)C(O)[C@H](O)CCCCCCCCCCCCCC` (single isomer, unassigned) [RGI-7000]: the outcome in the assay with iNKT [1], in the assay on Mus musculus [2], with iNKT [4], in the assay with Mus musculus [5], in the assay with Mus musculus [6] and in the assay on Mus musculus [7] was Active. The outcome with Mus musculus [8], in the assay on Mus musculus [9] and in the assay with Mus musculus [10] was Active. The EC50 with iNKT [3] turned out to be 5 nM.

The values are drawn from ChEMBL document CHEMBL1158474, “Focus on the controversial activation of human iNKT cells by 4-deoxy analogue of KRN7000” (J Med Chem, 2009).
